Jurkat NFkB inh – inhibitors of induced NF-kB luciferase reporter, primary screen, TCR NF-kB activation inhibitor project, cell-based, luminescence, uHTS. Jurkat, PMA/ionomycin-induced NF-kB luciferase reporter. inhibition, % at 4 µM. 0.53% of 330,000 active; in the data active means inhibition above about 50%
697 NFkB inh – inhibitors of PMA/ionomycin-induced NF-kB reporter, 697 cells, primary screen, B-cell NF-kB inhibitor project, cell-based, luminescence, uHTS; 697 B-cell NF-kB luciferase reporter, 16 h; inhibition, % at 4 µM; 0.33% of 330,000 active; AID 435022, 2010; in the data active means inhibition above about 35%
NR2E3 ag-1 – NR2E3 agonists in two-hybrid cells, primary screen, cell-based, luminescence, CHO-S, Gal4-NCOR/VP16-NR2E3; 0.35% of 360,000 active; Photoreceptor-specific nuclear receptor (Homo sapiens), Q9Y5X4; inhibition of corepressor binding, % at 3.98 µM; luciferase;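 active means inhibition above the mean of all tested compounds plus 3 SD, cut at about 70% in these data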;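 further: 0% = DMSO with NR2E3 transfected cells and 100% = cells lacking NR2E3 construct; higher means lower luciferase signal from less NR2E3 corepressor binding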
Target sequence (Q9Y5X4 whole entry, looked up, the tested form may be a part): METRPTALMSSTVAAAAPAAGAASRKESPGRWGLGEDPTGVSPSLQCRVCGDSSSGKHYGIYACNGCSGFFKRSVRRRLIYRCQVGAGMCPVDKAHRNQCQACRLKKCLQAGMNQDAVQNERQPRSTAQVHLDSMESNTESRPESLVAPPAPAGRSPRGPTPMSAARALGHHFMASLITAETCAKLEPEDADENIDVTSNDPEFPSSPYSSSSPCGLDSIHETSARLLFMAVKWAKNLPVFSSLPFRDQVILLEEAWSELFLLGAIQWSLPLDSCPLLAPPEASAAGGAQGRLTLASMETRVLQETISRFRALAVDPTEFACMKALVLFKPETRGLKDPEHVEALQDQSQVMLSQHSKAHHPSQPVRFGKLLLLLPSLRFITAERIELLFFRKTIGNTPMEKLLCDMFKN
miR-122 sensor – miR-122 Renilla sensor signal increase in Huh7, primary screen, miR-122 inhibitor project, cell-based, single point, plate reader; Huh7 miR-122 Renilla luciferase sensor, 48 h; neutral wells = 0, positive control = 100; activation (reporter increase), % at 12.5 µM; 0.3% of 340,000 active;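 active means mean replicate activation score at least 90 and every replicate individually at or above 90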;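 further: higher luciferase means less miR-122 activity so hits act as miR-122 inhibitors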
FGF22 binding – binders of human FGF22 protein, primary screen, FGF22 synaptogenesis inhibitor project, biophysical, thermal shift, single point; recombinant FGF22 thermal shift, SYPRO orange fluorescence; percent of sucrose octasulfate shift, DMSO zero; 1.5% of 340,000 active; AID 651658, 2012; activity (Tm shift, normalised), % at 9.99 µM;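 active means mean Tm shift, scaled 0 neutral to 100 positive control, at about 1.3% or above, every replicate too, limit read from the data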
NR2E3 ag-2 – inhibitors of NR2E3-RetCOR corepressor binding, primary screen, NR2E3 agonist project, biochemical, TR-FRET, GST-NR2E3, biotin-RetCOR | 1536-well | inhibition of corepressor binding, % at 4.78 µM | 0.12% of 320,000 active | Photoreceptor-specific nuclear receptor (Homo sapiens), Q9Y5X4;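 active means percent inhibition above the cutoff of mean plus 3 SD of all tested compounds, set per screening campaign, cut at about 20% in these data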;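 further: 0% = DMSO wells and 100% = biotin wells as full block of FRET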
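Assay system: NR2E3–RetCOR corepressor complex. Quantity: 1.35 nM GST-NR2E3. Buffer or medium: pH 7.5 Tris-based buffer. Reagent: biotinylated RetCOR corepressor at 7 nM final. Schedule: 5 h at 4 °C. Detection: TR-FRET, emission read at 617 and 671 nm. Replicates: one well per compound, singlicate testing.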
Numbers without * were called inactive; [ ] = remark or other dose. The list is not random: actives were taken first. Their share in the collection is about 2.2%.

For COC(=O)c1sccc1NC(=O)CSCCc1ccncc1 the results were Jurkat NFkB inh 8.8, 697 NFkB inh -4.7, NR2E3 ag-1 8.4, FGF22 binding 43.4* and NR2E3 ag-2 0.7.
O=C(O)c1ccccc1NS(=O)(=O)c1cccc(NS(=O)(=O)c2cc(Br)ccc2Br)c1 was read as Jurkat NFkB inh 10.7, 697 NFkB inh 10.6, NR2E3 ag-1 12.6 and miR-122 sensor -4.5.
`CC=Cc1ccc2n(c1=O)C[C@@H]1[C@@H](CO)[C@H](C(=O)NC3CCCC3)N(Cc3ccccc3)[C@H]21` (mixture of isomers) gave miR-122 sensor -0.8[16.7 µM] and FGF22 binding 0.0.
O=C(c1ccc(F)cc1)N1CC[C@@H]2[C@@H](CO)Nc3ccc(C#Cc4ccc(F)cc4)cc3[C@@H]21 was read as miR-122 sensor 7.7[16.7 µM].
Screening O=C(Nc1ccccc1)Nc1cc(Cl)cc(Cl)c1 returned Jurkat NFkB inh -9.3, 697 NFkB inh 13.6, NR2E3 ag-1 19.6, miR-122 sensor -1.7 and NR2E3 ag-2 3.7.
Screening COc1ccccc1-c1ccc2c(c1)[C@H]1[C@H](CCN1C(=O)C1CCOCC1)[C@@H](CO)N2 returned miR-122 sensor -5.0[16.7 µM] and FGF22 binding -0.5.
For CN1[C@H](C(=O)NCc2ccccn2)[C@@H](CO)[C@@H]2Cn3c(ccc(-c4ccc(F)cc4)c3=O)[C@@H]21 the results were miR-122 sensor 2.2[16.7 µM] and FGF22 binding 0.0.
`O=S(=O)(NCCc1ccccc1)c1cccc(S(=O)(=O)N2CCOCC2)c1` gave Jurkat NFkB inh 1.9, 697 NFkB inh 13.0, NR2E3 ag-1 14.8, miR-122 sensor 150.3* and NR2E3 ag-2 1.7.
Screening CS(=O)(=O)N(CC(=O)Nc1ccc(S(=O)(=O)N2CCCC2)cc1)c1ccccc1 returned Jurkat NFkB inh -0.6, 697 NFkB inh 15.9, NR2E3 ag-1 24.4, FGF22 binding 42.9* and NR2E3 ag-2 2.1.
`Cc1cc(C)c[n+](-c2nc3ccccc3nc2[N-]S(=O)(=O)c2ccc(Br)s2)c1` gave Jurkat NFkB inh 2.5, 697 NFkB inh -1.8, NR2E3 ag-1 -8.3, miR-122 sensor 45.2, FGF22 binding 44.0* and NR2E3 ag-2 1.8.
For COc1ccccc1NC(=O)N1CC[C@@H]2[C@H]1c1cc(-c3ccccc3)ccc1N(C)[C@@H]2CO the results were miR-122 sensor -3.4[16.7 µM] and FGF22 binding -0.4.
For CO[C@@H]1CN(C)C(=O)c2cc(NC(=O)Nc3ccccc3F)ccc2OC[C@@H](C)N(Cc2ccccc2C(=O)O)C[C@@H]1C the results were FGF22 binding 0.0.
`COc1ccc(C(=O)N2CCN(C(=O)c3cc(OC)c(OC)c(OC)c3)CC2)cc1` gave Jurkat NFkB inh 7.1, 697 NFkB inh -12.2, NR2E3 ag-1 -38.8, miR-122 sensor 2.3 and NR2E3 ag-2 0.6.
CCN(CC)S(=O)(=O)c1cc(NS(=O)(=O)c2cccc(Cl)c2)ccc1C was read as Jurkat NFkB inh 1.9, 697 NFkB inh 10.3, NR2E3 ag-1 10.2, miR-122 sensor 253.7*, FGF22 binding 0.1 and NR2E3 ag-2 -1.3.
`O=C(COC(=O)c1ccc(O)cc1)Nc1ncc(Cl)cc1Cl` gave Jurkat NFkB inh -1.9, 697 NFkB inh 11.3, NR2E3 ag-1 -0.2, miR-122 sensor 0.9, FGF22 binding 43.7* and NR2E3 ag-2 1.4.
`O=[N+]([O-])c1nn(-c2ccc3c(c2)OCCO3)n(O)c1=Nc1ccc(Cl)cc1` gave Jurkat NFkB inh 39.0, 697 NFkB inh 9.9, NR2E3 ag-1 86.0*, miR-122 sensor -3.3, FGF22 binding -0.2 and NR2E3 ag-2 5.6.
`CCN(CC)C(=O)Cc1cn(C)c2ccccc12` gave Jurkat NFkB inh -15.2, 697 NFkB inh -1.5, NR2E3 ag-1 -16.0, miR-122 sensor -1.5, FGF22 binding 43.2* and NR2E3 ag-2 7.6.

Screening results as filed in PubChem BioAssay.
